# Assay results from different studies.
# Each line is one published result; the experiments were not run side by side.
# Target: Vascular endothelial growth factor receptor 1 (FLT1, Homo sapiens, UniProt P17948)
Compound,assay,setting,quantity,result
Cn1cc(-c2cccc(N3CCc4c(sc5c4CC(C)(C)C5)C3=O)c2CO)cc(Nc2ccncn2)c1=O,"enzyme activity, inhibitor",1 µM,inhibition,2%
CC(C)(C)c1cc(C=C(C#N)C#N)cc(Br)c1O,"enzyme activity, inhibitor",0.5 µM,remaining activity,92.5%
Cc1ncc(C)n2nc(/C=C/c3nc(N4CCCC4)cc(N4CCOCC4)n3)nc12,"enzyme activity, inhibitor",10 µM,inhibition,-6%
O=C(Nc1cccnn1)N1CCN([C@@H]2CCOc3cc(C(F)(F)F)ccc32)CC1,"enzyme activity, inhibitor",20 µM,inhibition,2%
Nc1ncc(-c2nc(N3CCOCC3)nc(N3CCOCC3)n2)c(C(F)F)n1,"cell-free assay, competition with immobilised ligand",10 µM,remaining binding,91%
Cn1cc(-c2cc(F)cc(N3CCn4c(cc5c4CCCC5)C3=O)c2CO)cc(Nc2ccc(N3CCN(C4COC4)CC3)cn2)c1=O,"enzyme activity, inhibitor",0.1 µM,inhibition,5%
C#Cc1n[nH]c2c(-c3cn([C@@H](C)c4ccccc4)c(=O)[nH]c3=O)cc(F)cc12,"enzyme activity, inhibitor",0.1 µM,inhibition,1.9%
COCc1c(-c2cc3cc(C)cc(OC)c3s2)c2c(N)ncnn2c1CN1CCNC(=O)C1,"cell-free assay, competition with immobilised ligand",1 µM,inhibition,91.7%
C#Cc1n[nH]c2c(-c3cn([C@@H](C)c4ccccn4)c(=O)[nH]c3=O)cc(F)cc12,"enzyme activity, inhibitor",0.1 µM,inhibition,2%
O=c1[nH]c2ccccc2n1C1CCN(Cc2ccc(-c3[nH]c4cc5ncnc5cc4nc3-c3ccccc3)cc2)CC1,cell-free assay,0.5 µM,remaining signal,92.2%
COc1ncccc1-c1cnn2ccc(N3CCN(C(=O)OC(C)C)CC3)nc12,"binding, competition with immobilised ligand",1 µM,remaining binding,100%
Cn1cncc1[C@](O)(COc1ccc(C#N)cc1-c1ccc(OC(F)(F)F)cc1)c1ccc(C#N)cc1,"cell-free assay, competition with immobilised ligand",1 µM,remaining binding,98%
